For data set [1], the system named is Mus musculus. Put plainly: Analgesic activity in mouse assessed as protection against acetic acid-induced abdominal constriction dosed 1 hr before acetic acid challenge measured for 20 mins post acetic acid challenge.
The target of data set [2] is T1, Prostaglandin G/H synthase 2 (Homo sapiens, UniProt P35354).
T1 sequence (P35354 whole entry): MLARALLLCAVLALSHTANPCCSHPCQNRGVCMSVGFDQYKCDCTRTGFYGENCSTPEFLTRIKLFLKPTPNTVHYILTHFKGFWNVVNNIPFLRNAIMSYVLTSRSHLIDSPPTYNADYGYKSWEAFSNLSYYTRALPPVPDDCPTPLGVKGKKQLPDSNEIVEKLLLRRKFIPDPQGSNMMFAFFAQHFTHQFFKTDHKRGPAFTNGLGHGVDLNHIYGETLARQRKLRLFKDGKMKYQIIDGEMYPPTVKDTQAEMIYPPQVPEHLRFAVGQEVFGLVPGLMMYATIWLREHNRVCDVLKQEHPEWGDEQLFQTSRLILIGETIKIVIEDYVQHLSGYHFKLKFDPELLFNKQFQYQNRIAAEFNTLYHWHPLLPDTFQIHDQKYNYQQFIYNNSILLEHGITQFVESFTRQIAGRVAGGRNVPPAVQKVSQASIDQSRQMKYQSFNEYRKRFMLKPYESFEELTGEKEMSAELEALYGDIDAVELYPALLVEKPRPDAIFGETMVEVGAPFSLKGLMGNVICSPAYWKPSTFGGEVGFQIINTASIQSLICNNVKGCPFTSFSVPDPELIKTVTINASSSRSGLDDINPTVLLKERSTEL
Put plainly: Inhibition of human recombinant COX2 pre-treated for 1 hr before 10-acetyl-3,7-dihydroxyphenoxazin substrate addition in presence of porcine liver esterase by fluorescence assay. The procedure, abridged:
(§1)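 COX1 (ovine) and COX2 (human recombinant) were inhibited, with compound tested both without and with porcine liver esterase added. IC50 (μM) and % inhibition at saturation were reported. COX1 was also tested at a single 160 μM concentration.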

Data set [3] has as its system Mus musculus. Put plainly: Anti-inflammatory activity in Swiss mouse model of carrageenan-induced paw edema assessed as reduction in paw swelling at 50 mg/kg, sc dosed 30 mins before carrageenan challenge measured at 2 to 4 hrs post carrageenan challenge by mercury plethysmometry. The arrangement: dose 50 mg/kg. It counts as functional, organism-based. The procedure, abridged: (§2)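 In a mouse carrageenan paw edema model, compounds were given subcutaneously as pretreatment before the carrageenan injection. Swelling of the injected paw was measured with a mercury plethysmometer at 1, 2, 3 and 4 h. Activity was expressed as reduction in swelling relative to control.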
For orientation: In the carrageenan paw model, swelling and tenderness develop within hours.

For data set [4], the target named is T2, Liver carboxylesterase (Sus scrofa, UniProt Q29550).
T2 sequence (Q29550 whole entry): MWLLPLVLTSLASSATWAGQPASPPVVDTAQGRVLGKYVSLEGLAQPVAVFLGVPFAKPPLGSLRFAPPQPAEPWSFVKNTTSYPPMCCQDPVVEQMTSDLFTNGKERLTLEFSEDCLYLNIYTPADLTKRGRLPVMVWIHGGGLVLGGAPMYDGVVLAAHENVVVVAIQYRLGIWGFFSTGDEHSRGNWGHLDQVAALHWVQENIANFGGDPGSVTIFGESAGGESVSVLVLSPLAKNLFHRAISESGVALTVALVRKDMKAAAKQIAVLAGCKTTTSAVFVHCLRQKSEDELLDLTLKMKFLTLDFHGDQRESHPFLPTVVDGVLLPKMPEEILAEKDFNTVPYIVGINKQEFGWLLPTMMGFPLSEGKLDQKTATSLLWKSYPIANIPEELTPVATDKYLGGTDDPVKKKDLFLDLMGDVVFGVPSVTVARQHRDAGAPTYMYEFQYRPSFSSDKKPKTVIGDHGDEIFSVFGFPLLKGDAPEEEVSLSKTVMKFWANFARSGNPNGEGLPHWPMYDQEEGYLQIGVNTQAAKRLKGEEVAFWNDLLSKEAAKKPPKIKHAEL
Description: Prodrug conversion assessed as half life for porcine liver esterase-mediated prodrug conversion measured every 4 minutes for 100 mins by UV-visible absorption spectroscopy. It counts as ADME. The settings on record: pig, isolated protein. The procedure, abridged: (§3)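 Compound was incubated with porcine liver esterase at pH 7.5. UV–vis absorption spectra were recorded every 4 min for 100 min after esterase addition. Pseudo-first-order rate constants (s−1) were derived, and half-lives were calculated from them.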

Data set [5] has as its target T3, Prostaglandin G/H synthase 1 (Ovis aries, UniProt P05979).
T3 sequence (P05979 whole entry): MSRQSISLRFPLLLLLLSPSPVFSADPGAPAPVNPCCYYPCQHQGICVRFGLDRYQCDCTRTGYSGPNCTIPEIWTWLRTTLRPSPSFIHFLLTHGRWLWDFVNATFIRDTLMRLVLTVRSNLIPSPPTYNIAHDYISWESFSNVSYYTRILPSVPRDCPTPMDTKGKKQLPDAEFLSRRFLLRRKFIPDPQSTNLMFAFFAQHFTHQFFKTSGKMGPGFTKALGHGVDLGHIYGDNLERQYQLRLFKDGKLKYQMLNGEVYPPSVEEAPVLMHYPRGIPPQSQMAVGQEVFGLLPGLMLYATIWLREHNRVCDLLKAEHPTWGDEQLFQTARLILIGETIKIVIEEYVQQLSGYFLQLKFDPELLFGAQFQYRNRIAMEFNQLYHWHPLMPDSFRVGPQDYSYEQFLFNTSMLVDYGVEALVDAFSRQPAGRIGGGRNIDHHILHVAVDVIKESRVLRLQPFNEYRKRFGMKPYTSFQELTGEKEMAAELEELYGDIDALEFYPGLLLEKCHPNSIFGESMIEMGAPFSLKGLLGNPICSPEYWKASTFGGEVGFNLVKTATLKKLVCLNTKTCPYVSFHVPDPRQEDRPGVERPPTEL
Put plainly: Inhibition of purified ovine COX1 pre-treated for 1 hr before 10-acetyl-3,7-dihydroxyphenoxazin substrate addition in absence of porcine liver esterase by fluorescence assay. The procedure, abridged:
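COX1 (ovine) and COX2 (human recombinant) were inhibited, with compound tested both without and with porcine liver esterase added. IC50 (μM) and % inhibition at saturation were reported.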

The target in data set [6] is T4, Prostaglandin G/H synthase 1 (Ovis aries) (UniProt P05979).
T4 sequence (whole entry): T3 sequence (P05979 whole entry)
Put plainly: Inhibition of purified ovine COX1 at saturation drug level pre-treated for 1 hr before 10-acetyl-3,7-dihydroxyphenoxazin substrate addition in absence of porcine liver esterase by fluorescence assay. The procedure, abridged: as §1

Data set [7] addresses T3, Prostaglandin G/H synthase 1. Description: Inhibition of purified ovine COX1 pre-treated for 1 hr before 10-acetyl-3,7-dihydroxyphenoxazin substrate addition in presence of porcine liver esterase by fluorescence assay. The procedure, abridged:
as §1

Data set [8] addresses T4, Prostaglandin G/H synthase 1 (Ovis aries). Put plainly: Inhibition of purified ovine COX1 at saturation drug level pre-treated for 1 hr before 10-acetyl-3,7-dihydroxyphenoxazin substrate addition in presence of porcine liver esterase by fluorescence assay. The procedure, abridged: as §1
For data set [9], the target named is T2, Liver carboxylesterase. Put plainly: Prodrug conversion assessed as pseudo-first-order rate constant for porcine liver esterase-mediated prodrug conversion measured every 4 minutes for 100 mins by UV-visible absorption spectroscopy. The settings on record: pig, isolated protein. It counts as ADME. The procedure, abridged:
as §3

The subject of data set [10] is Mus musculus. Put plainly: Anti-inflammatory activity in Swiss mouse model of carrageenan-induced paw edema assessed as reduction in paw swelling at 50 mg/kg, sc dosed 30 mins before carrageenan challenge measured at 1 to 4 hrs post carrageenan challenge by mercury plethysmometry. In kind it is functional, organism-based. On the set-up: dose 50 mg/kg. The procedure, abridged:
as §2

Data set [11] deals with Mus musculus. Description: Anti-inflammatory activity in Swiss mouse model of carrageenan-induced paw edema assessed as reduction in paw swelling at 50 mg/kg, sc dosed 30 mins before carrageenan challenge measured at 120 mins post carrageenan challenge by mercury plethysmometry. It counts as functional, organism-based. The arrangement: dose 50 mg/kg. The procedure, abridged: as §2

In data set [12] the test system is Mus musculus. Description: Analgesic activity in mouse assessed as protection against acetic acid-induced abdominal constriction dosed with equimolar mixture of propyphenazone 1 hr before acetic acid challenge measured for 20 mins post acetic acid challenge.

Calls of active or inactive are those of the source. No cut-off for these calls is given here.

By IC50 is commonly meant the midpoint of a concentration-inhibition curve. The inhibition is the relative decrease from the control value, in per cent.

For `CC(C)c1c(COC(=O)C(C)c2cccc(C(=O)c3ccccc3)c2)n(C)n(-c2ccccc2)c1=O` (stereo unspecified), the Activity in the data set with Mus musculus [1] is reported as 73%. In addition, the IC50 was 2.2 µM in data set [2] (read-out: IC50), 0.2 µM in data set [5] (read-out: IC50) and 0.48 µM in data set [7] (read-out: IC50). Also, the inhibition result in the data set on Mus musculus [3] is “Active”. In addition, the t1/2 at Liver carboxylesterase [4] is 38.5 min. For the same molecule, the inhibition in data set [6] (concentration not given here) came to 43%; in data set [8] (concentration not given here), 100%. Further, the K at Liver carboxylesterase [9] was found to be 0.0003 s⁻¹.

Turning to `CC(C(=O)O)c1cccc(C(=O)c2ccccc2)c1` (stereo unspecified) [KETOPROFEN], the Activity with Mus musculus [1] amounted to 66%. Further, in [5] (read-out: IC50), the IC50 was 0.8 µM. For the same molecule, the inhibition in data set [6] (concentration not given here) worked out at 100%. The Anti-inflammatory activity entry in the data set on Mus musculus [10] is “Active”.

Turning to `Cc1c(C(C)C)c(=O)n(-c2ccccc2)n1C` [PROPYPHENAZONE], the Activity with Mus musculus [1] is recorded as 45%. Further, in the data set with Mus musculus [10], the Anti-inflammatory activity entry is “inactive”.

Consider `O=C(O)Cc1ccccc1Nc1c(Cl)cccc1Cl` [DICLOFENAC], for which the Activity in the data set on Mus musculus [1] is on record as 63%. Besides, in data set [6] (concentration not given here), the inhibition worked out at 100%. Moreover, the Anti-inflammatory activity result with Mus musculus [10] is “Active”.

`CC(C)Cc1ccc(C(C)C(=O)O)cc1` (stereo unspecified): the Anti-inflammatory activity result in the data set on Mus musculus [10] was “Active”.

As for `CC(C)Cc1ccc(C(C)C(=O)OCc2c(C(C)C)c(=O)n(-c3ccccc3)n2C)cc1` (stereo unspecified), the Activity in the data set on Mus musculus [1] worked out at 95%. The IC50 in [2] (read-out: IC50) was 1.3 µM; in data set [5], “Not Active”; in data set [7] (read-out: IC50) it was 4.7 µM. Also, the inhibition result with Mus musculus [3] was “Active”. Further, the t1/2 on Liver carboxylesterase [4] turned out to be 28.8 min. In addition, the inhibition result in data set [6] was “inactive”. Besides, in [8] (concentration not given here), the inhibition is 100%. For the same molecule, the K on Liver carboxylesterase [9] amounted to 0.0004 s⁻¹.

As for `Cc1c(NCc2c(C(C)C)c(=O)n(-c3ccccc3)n2C)c(=O)n(-c2ccccc2)n1C` [BISFENAZONE], the Activity in the data set with Mus musculus [1] is reported as 100%. In addition, in the data set with Mus musculus [11], the inhibition entry was “Active”. Further, the t1/2 entry on Liver carboxylesterase [4] is “Stable”. The IC50 entry in data set [5] and in data set [7] was “Not Active” throughout. Also, the inhibition result in data set [6] and in data set [8] was “inactive” each time.

As for `CC(C)c1c(CN(C)CCc2ccccn2)n(C)n(-c2ccccc2)c1=O`, the Activity in the data set with Mus musculus [1] is on record as 45%. Also, the results for the IC50 entry in data set [2], in [5] (read-out: IC50) and in data set [7] (read-out: IC50) were “Not Active”, 24 µM and 24 µM, respectively. The t1/2 entry at Liver carboxylesterase [4] is “Stable”. For the same molecule, the inhibition in [6] (concentration not given here) and in data set [8] (concentration not given here) was 43% each time. The Anti-inflammatory activity result with Mus musculus [10] is “inactive”.

Regarding `CC(C)c1c(COC(=O)Cc2ccccc2Nc2c(Cl)cccc2Cl)n(C)n(-c2ccccc2)c1=O`, in the data set with Mus musculus [1], the Activity was found to be 87%. Moreover, the half-maximal inhibitory concentration (IC50) in [2] (read-out: IC50) worked out at 9.9 µM; in data set [5] (read-out: IC50), 7.1 µM; in data set [7] (read-out: IC50), 0.25 µM. Also, the inhibition entry in the data set with Mus musculus [3] is “Active”. In addition, on Liver carboxylesterase [4], the t1/2 is 11.5 min. In addition, the inhibition in data set [6] (concentration not given here) was determined as 29%; in data set [8] (concentration not given here) it was 100%. For the same molecule, the K at Liver carboxylesterase [9] was 0.001 s⁻¹.

In the case of `Cc1c(N)c(=O)n(-c2ccccc2)n1C` [AMPYRONE], the Activity in the data set with Mus musculus [1] was 45%; in the data set on Mus musculus [12], 35%. For the same molecule, the IC50 in data set [5] (read-out: IC50) came out at 26 µM. In data set [6] (concentration not given here), the inhibition amounted to 100%.

These data come from ChEMBL document CHEMBL3351375, “Propyphenazone-based analogues as prodrugs and selective cyclooxygenase-2 inhibitors” (ACS Med Chem Lett, 2014).
